The subject of assay [1] is Pseudomonas aeruginosa. The assay is described as follows: Binding affinity to Pseudomonas aeruginosa MurB assessed as change in melting temperature at 1 mM by differential scanning fluorimetry. A digest of the protocol: (§1)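 Recombinant Pa MurB (E. coli BL21(DE3)-expressed, SUMO tag cleaved; MurB–FAD complex) at 10 μM in 25 mM Tris–HCl pH 8.0, 150 mM NaCl, 5X SyproOrange with ligand in DMSO-d6. Ramped 25–95 °C in 0.5 °C steps of 30 s. ΔTm taken against DMSO-d6 reference, with NADP+ as positive control. Ligand at 5.0 mM run once (n = 1); at 1.0 mM run in triplicate (n = 3).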
On the technique in general: Differential scanning fluorimetry follows unfolding on heating by fluorescence.

Assay [2] relates to Pseudomonas aeruginosa. The assay is described as follows: Binding affinity to Pseudomonas aeruginosa MurB assessed as change in melting temperature at 5 mM by differential scanning fluorimetry. The essentials:
as §1

Assay [3] is described as follows: Binding affinity to Pseudomonas aeruginosa MurB assessed as dissociation constant at 3 mM by isothermal titration calorimetry. (ITC needs no label: the signal is the heat of the interaction.)

What is called ΔTm is the change in melting temperature against a reference sample. As to `NC(=O)c1cccc(-n2ncc(C(=O)O)c2C(F)(F)F)c1`, in the assay with Pseudomonas aeruginosa [1], the ΔTm was found to be 0.5 °C.

Regarding `NC(=O)c1ccc[n+]([C@@H]2O[C@H](COP(=O)(O)OP(=O)(O)OC[C@H]3O[C@@H](n4cnc5c(N)ncnc54)[C@H](OP(=O)(O)O)[C@@H]3O)[C@@H](O)[C@H]2O)c1`, in the assay on Pseudomonas aeruginosa [1], the ΔTm amounted to 3.5 °C.

Regarding `Cc1c(C(=O)O)nnn1-c1ccccc1`, in the assay on Pseudomonas aeruginosa [1], the ΔTm came to 0.5 °C.

In the case of `O=C1Nc2ccccc2C1=O`, the values for the ΔTm in the assay on Pseudomonas aeruginosa [1] and in the assay on Pseudomonas aeruginosa [2] were 1 °C and 3.5 °C, respectively.

In the case of `O=C(O)c1cnn(Cc2ccccc2)c1C(F)(F)F`, in the assay with Pseudomonas aeruginosa [1], the ΔTm worked out at 1 °C.

In general, Kd refers to the concentration at which binding is half-saturated. `Cc1cc(C(=O)O)c(C)n1-c1ccccc1`: the thermal shift (ΔTm) in the assay with Pseudomonas aeruginosa [1] amounted to 2 °C. The dissociation constant Kd in assay [3] amounted to 110 µM.

For the compound `Cc1ccccc1-n1c(C)cc(C(=O)O)c1C(F)(F)F`, the ΔTm in the assay on Pseudomonas aeruginosa [1] is 2.5 °C.

For `O=C(O)c1cnn(-c2ccccc2Cl)c1C(F)(F)F`, in the assay with Pseudomonas aeruginosa [1], the ΔTm was 1.5 °C. In addition, the Kd in assay [3] came to 148 µM.

Consider `Cc1cccc(C)c1-n1ncc(C(=O)O)c1C(F)(F)F`, for which the ΔTm in the assay on Pseudomonas aeruginosa [1] was 2.5 °C.

`Cc1nc(C(=O)O)c(C)n1-c1ccccc1`: the shift in melting temperature (ΔTm) in the assay with Pseudomonas aeruginosa [1] came to 0.7 °C.

Regarding `O=C(O)c1cnn(-c2ccccc2)c1O`, in the assay with Pseudomonas aeruginosa [1], the ΔTm turned out to be 0.7 °C.

As to `Cc1cc(C(=O)O)c(C(F)(F)F)n1-c1ccccc1`, the ΔTm with Pseudomonas aeruginosa [1] was 2 °C. For the same compound, the Kd in assay [3] was 112 µM.

With `O=C(O)c1cnn(-c2ccccc2)c1C(F)(F)F`, the ΔTm in the assay on Pseudomonas aeruginosa [1] stood at 1 °C.

For `NCc1ccc2sccc2c1`, the ΔTm was found to be 0 °C in the assay on Pseudomonas aeruginosa [1] and 1 °C in the assay with Pseudomonas aeruginosa [2].

In the case of `Cc1cccc(C)c1-n1ncc(C(=O)NS(=O)(=O)c2ccccc2)c1C(F)(F)F`, in the assay with Pseudomonas aeruginosa [1], the shift in melting temperature (ΔTm) was 3 °C.

For `O=C(O)c1cnn(-c2ccccc2F)c1C(F)(F)F`, the ΔTm in the assay with Pseudomonas aeruginosa [1] came out at 1 °C.

For `O=C(O)c1cnn(-c2ccccc2Br)c1C(F)(F)F`, the ΔTm in the assay on Pseudomonas aeruginosa [1] came out at 2 °C.

On to `Cc1c(C(=O)O)cnn1-c1ccccc1`, for which the ΔTm with Pseudomonas aeruginosa [1] came to 0.5 °C; with Pseudomonas aeruginosa [2], 1.5 °C.

Consider `CS(=O)(=O)NC(=O)c1cnn(-c2ccccc2)c1C(F)(F)F`, for which, in the assay on Pseudomonas aeruginosa [1], the ΔTm turned out to be 0.5 °C.

As for `O=C(O)COc1ccc(Cl)c(Cl)c1`, the values for the ΔTm with Pseudomonas aeruginosa [1] and with Pseudomonas aeruginosa [2] were 1 °C and 1.5 °C, respectively.

Regarding `Cc1cc(Cl)c(Cl)cc1-n1ncc(C(=O)O)c1C(F)(F)F`, in the assay on Pseudomonas aeruginosa [1], the shift in melting temperature (ΔTm) came to 5 °C.

Take `Cc1cc(C(=O)O)c(C)n1-c1cccc(Cl)c1`: in the assay with Pseudomonas aeruginosa [1], the shift in melting temperature (ΔTm) turned out to be 1.5 °C.

`Cc1c(-n2ncc(C(=O)O)c2C(F)(F)F)ccc(Cl)c1Cl`: in the assay with Pseudomonas aeruginosa [1], the ΔTm is 3.7 °C. Further, in assay [3], the Kd was 11.3 µM.

As to `Cc1cccc(-n2ncc(C(=O)O)c2C(F)(F)F)c1C`, the ΔTm in the assay with Pseudomonas aeruginosa [1] stood at 2 °C.

Turning to `NC(=O)C1=CN([C@@H]2O[C@H](COP(=O)(O)OP(=O)(O)OC[C@H]3O[C@@H](n4cnc5c(N)ncnc54)[C@H](OP(=O)(O)O)[C@@H]3O)[C@@H](O)[C@H]2O)C=CC1`, the shift in melting temperature (ΔTm) in the assay with Pseudomonas aeruginosa [1] was determined as 3 °C.

Regarding `Cc1cc(Cl)c(Cl)cc1-n1ncc(C(=O)NS(=O)(=O)c2ccccc2)c1C(F)(F)F`, the ΔTm in the assay on Pseudomonas aeruginosa [1] turned out to be 2.7 °C. Besides, the Kd in assay [3] came out at 12 µM.

`N#CCc1nc2ccccc2s1`: the ΔTm came to 0 °C in the assay with Pseudomonas aeruginosa [1] and 1 °C in the assay on Pseudomonas aeruginosa [2].

As to `O=C(O)c1cnn(-c2cccs2)c1C(F)(F)F`, in the assay with Pseudomonas aeruginosa [1], the ΔTm was 0.3 °C.

Take `O=C(O)c1cnn(-c2ccccc2)c1CO`: in the assay with Pseudomonas aeruginosa [1], the ΔTm was found to be 0.2 °C.

For `Cc1cc(CC(=O)O)on1`, the ΔTm in the assay on Pseudomonas aeruginosa [1] turned out to be 0 °C; in the assay on Pseudomonas aeruginosa [2], 1 °C.

Turning to `O=C(O)Cc1ccccc1`, the ΔTm in the assay with Pseudomonas aeruginosa [1] was 0 °C; in the assay on Pseudomonas aeruginosa [2], 1 °C.

In the case of `O=C(O)CCc1cccc(Cl)c1`, the ΔTm with Pseudomonas aeruginosa [1] is 0.5 °C; in the assay with Pseudomonas aeruginosa [2], 1 °C.

Regarding `Cc1c(C(=O)O)cc(CCO)n1-c1ccccc1`, in the assay on Pseudomonas aeruginosa [1], the thermal shift (ΔTm) came out at 2 °C.

`Cc1c(-n2c(C)cc(C(=O)O)c2C(F)(F)F)ccc(Cl)c1Cl`: the thermal shift (ΔTm) in the assay with Pseudomonas aeruginosa [1] amounted to 2.7 °C. Moreover, the Kd in assay [3] came to 11.4 µM.

As to `Cc1cc(Cl)c(Cl)cc1-n1c(C)cc(C(=O)O)c1C(F)(F)F`, the thermal shift (ΔTm) in the assay with Pseudomonas aeruginosa [1] turned out to be 4.7 °C.

For `NC(=O)c1cnn(-c2ccccc2)c1C(F)(F)F`, the ΔTm in the assay with Pseudomonas aeruginosa [1] was found to be 0 °C.

In the case of `O=C(NS(=O)(=O)c1ccccc1)c1cnn(-c2ccccc2)c1C(F)(F)F`, the thermal shift (ΔTm) with Pseudomonas aeruginosa [1] is 1 °C.

In the case of `Cc1cc(Cl)c(Cl)cc1-n1c(C)cc(C(=O)O)c1C`, the ΔTm in the assay with Pseudomonas aeruginosa [1] was 3.5 °C. Moreover, the Kd in assay [3] stood at 24.1 µM.

On to `O=C(O)c1cnn(-c2ccc(C(F)(F)F)cc2)c1C(F)(F)F`, for which the ΔTm with Pseudomonas aeruginosa [1] is 1 °C.

For the compound `Cc1ccccc1-n1c(C)cc(C(=O)O)c1C`, the ΔTm in the assay on Pseudomonas aeruginosa [1] came out at 2 °C.

`Cc1cc(C(=O)O)c(C)n1-c1ccc(Cl)cc1`: the ΔTm with Pseudomonas aeruginosa [1] was determined as 1.5 °C.

For `O=C(O)c1cnn(Cc2cccs2)c1C(F)(F)F`, in the assay with Pseudomonas aeruginosa [1], the ΔTm stood at 1 °C.

`Cc1cc(C(=O)O)n[nH]1`: the ΔTm in the assay on Pseudomonas aeruginosa [1] was determined as 0 °C; in the assay on Pseudomonas aeruginosa [2], 1 °C.

As for `Cc1c(-n2c(C)cc(C(=O)O)c2C)ccc(Cl)c1Cl`, the ΔTm in the assay on Pseudomonas aeruginosa [1] was found to be 4 °C.

On to `Cc1cc(C(=O)O)c(C)n1-c1ccc(Cl)c(Cl)c1`, for which the thermal shift (ΔTm) in the assay on Pseudomonas aeruginosa [1] came out at 2.3 °C.

For `O=C(O)c1cnn(-c2c(Cl)cccc2Cl)c1C(F)(F)F`, the shift in melting temperature (ΔTm) with Pseudomonas aeruginosa [1] came out at 2.5 °C.

For `O=C(O)c1cnn(-c2cccnc2)c1C(F)(F)F`, in the assay on Pseudomonas aeruginosa [1], the ΔTm came to 0.3 °C.

Turning to `Cc1c(C(=O)NS(=O)(=O)Cc2ccccc2)cnn1-c1ccccc1`, the ΔTm in the assay with Pseudomonas aeruginosa [1] was 0 °C.

Turning to `Cc1cccc(C)c1-n1c(C)cc(C(=O)O)c1C`, the ΔTm in the assay with Pseudomonas aeruginosa [1] is 3 °C.

`NCc1ccc2[nH]ccc2c1`: the figures for the ΔTm in the assay on Pseudomonas aeruginosa [1] and in the assay with Pseudomonas aeruginosa [2] were 0.2 °C and 1 °C, respectively.

`Nc1c(C(=O)O)cnn1-c1ccccc1`: in the assay on Pseudomonas aeruginosa [1], the thermal shift (ΔTm) is 0 °C.

`O=C(O)c1cnn(-c2ccc(Cl)c(Cl)c2)c1C(F)(F)F`: the thermal shift (ΔTm) with Pseudomonas aeruginosa [1] is 2.3 °C. Also, the Kd in assay [3] worked out at 26.1 µM.

Take `Cc1c(C(=O)NCc2ccccc2)cnn1-c1ccccc1`: the ΔTm in the assay with Pseudomonas aeruginosa [1] is 0 °C.

As to `CCOC(=O)c1cnn(-c2ccccc2Cl)c1C(F)(F)F`, the ΔTm in the assay on Pseudomonas aeruginosa [1] is 0 °C.

In the case of `Cc1cccc(C)c1-n1ncc(C(=O)NS(=O)(=O)c2cccc(Br)c2)c1C(F)(F)F`, the ΔTm with Pseudomonas aeruginosa [1] came out at 1.3 °C.

`O=C(O)c1ccc(Cl)c(Cl)c1`: the ΔTm in the assay on Pseudomonas aeruginosa [1] was 0.5 °C; in the assay with Pseudomonas aeruginosa [2], 1 °C.

In the case of `Cc1ccccc1-n1ncc(C(=O)O)c1C(F)(F)F`, the ΔTm with Pseudomonas aeruginosa [1] is 2 °C.

`O=C(O)Cc1ccc(Cl)c(Cl)c1`: the ΔTm is 1 °C with Pseudomonas aeruginosa [1] and 1.5 °C in the assay on Pseudomonas aeruginosa [2].

Regarding `Cc1ccc(C)c(-n2ncc(C(=O)O)c2C(F)(F)F)c1`, the ΔTm with Pseudomonas aeruginosa [1] was 2 °C. For the same compound, the Kd in assay [3] is 138 µM.

`CN1C(=O)C(=O)c2ccccc21`: the values for the shift in melting temperature (ΔTm) in the assay with Pseudomonas aeruginosa [1] and in the assay on Pseudomonas aeruginosa [2] were 1 °C and 4 °C, respectively.

In the case of `Cc1cc(C(=O)O)c(C)n1Cc1cccs1`, the results for the ΔTm in the assay on Pseudomonas aeruginosa [1] and in the assay with Pseudomonas aeruginosa [2] were 1.5 °C and 2 °C, respectively.

`O=C(O)c1cnn(-c2ccncc2)c1C(F)(F)F`: the thermal shift (ΔTm) with Pseudomonas aeruginosa [1] was 0 °C.

On to `O=C(O)c1cnn(-c2ccccc2C(F)(F)F)c1C(F)(F)F`, for which the ΔTm with Pseudomonas aeruginosa [1] came out at 1 °C.

As for `Cc1ccc(-n2ncc(C(=O)O)c2C(F)(F)F)c(C)c1`, in the assay on Pseudomonas aeruginosa [1], the thermal shift (ΔTm) worked out at 2.3 °C.

For `Cc1cc([N+](=O)[O-])ccc1-n1ncc(C(=O)O)c1C(F)(F)F`, the ΔTm with Pseudomonas aeruginosa [1] stood at 1.7 °C.
